In PMC2192647 (The Journal of Cell Biology, 2000):
Entries after “also recorded” stand apart in the source; their conditions may differ. Read-outs that look alike come from different tables or passages of the source.

What was measured:
AP-tag TGF-α [1] = assay: TPA-inducible shedding of AP-tag TGF-α in CHO transfectants; format: cell-based, human; conditions: 60 nM TPA; for Percent inhibition at 1 μM TGF-α: 1 μM inhibitor, CHO transfectants
MMP-1 = molecular target: T1, MMP-1 (Homo sapiens, UniProt P03956); assay: MMP-1 inhibition; format: biochemical
T1 sequence (P03956 100-469): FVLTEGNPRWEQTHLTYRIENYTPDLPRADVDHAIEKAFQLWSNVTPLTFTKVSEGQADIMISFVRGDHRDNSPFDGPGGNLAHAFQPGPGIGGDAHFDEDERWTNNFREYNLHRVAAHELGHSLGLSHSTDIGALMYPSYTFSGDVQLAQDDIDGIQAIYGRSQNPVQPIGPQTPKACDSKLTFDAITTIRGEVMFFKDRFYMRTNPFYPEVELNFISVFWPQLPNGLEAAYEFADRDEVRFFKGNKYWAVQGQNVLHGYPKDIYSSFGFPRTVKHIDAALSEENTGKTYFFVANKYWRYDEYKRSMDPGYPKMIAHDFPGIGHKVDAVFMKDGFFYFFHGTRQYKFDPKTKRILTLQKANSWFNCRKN

MMP-3 = MMP-3 (Homo sapiens, UniProt P08254); assay: MMP-3 inhibition; format: biochemical; conditions: read-out: IC50 MMP-3
MMP-9 = MMP-9 (Homo sapiens, UniProt P14780); assay: MMP-9 inhibition; format: biochemical; conditions: read-out: IC50 MMP-9
Human keratinocytes [2] = assay: Keratinocyte migration after wounding; format: cell-based; conditions: for Block of migration relative to the control: 10 μM, Fig. 6 b; for Keratinocyte migration into wound area: 3 d, antibody No. 425 10 μg/ml, AG1478 30 nM, OSU8-1 1 μM
Method in brief: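 Human keratinocytes grown on type I collagen-coated dishes or 6-well plates. At subconfluency, switched to BHE-free medium and scraped with a wide silicone rubber scraper. Washed once to remove floating cells, then re-fed BHE-free medium with or without test compound, antibody No. 425 (10 μg/ml), AG1478 (30 nM), or test compound plus HB-EGF (20 ng/ml). Cultured 3 d at 37°C.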

[3] = tested on: plasminogen-deficient mice; conditions: plasminogen-deficient mice ref Lund et al. 1999; cited from earlier work
Human keratinocytes [4] = assay: Keratinocyte growth; format: cell-based; conditions: 3 d
Method in brief: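 Human keratinocytes kept in supplemented MCDB153. Seeded at 10^5 cells/well in 6-well plates and grown 3 d with or without test compound (1 μM), EGFR neutralizing antibody No. 425 (10 μg/ml) or AG1478 (30 nM). Values are averages of triplicate experiments.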

AP-tag HB-EGF [5] = assay: TPA-inducible shedding of AP-tag HB-EGF in CHO transfectants; format: cell-based, human; conditions: 60 nM TPA
AP-tag AR [6] = assay: TPA-inducible shedding of AP-tag AR in CHO transfectants; format: cell-based, human; conditions: 60 nM TPA
EGFR = assay: Wound-induced EGFR tyrosine phosphorylation in cultured keratinocytes; format: cell-based, human; conditions: wounded keratinocytes
Method in brief: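 Keratinocytes grown 72 h on collagen-coated 10-cm dishes (5 × 10^5/dish). Starved 2 h in BHE-free medium ± test compound (1 μM), cycloheximide (50 μM) or HB-EGF neutralizing antibody No. 197 (10 μg/ml). Tip-scrape wounded, incubated set times at 37°C. Lysates in Triton/vanadate buffer; EGFR immunoprecipitated overnight at 4°C with protein A-Sepharose. Run on 6% SDS-PAGE, PVDF-blotted, probed, ABC/ECL detection.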

[7] = tested on: wild-type HB-EGF, TGF-α, and AR; assay: TPA-inducible shedding of wild-type ligands in CHO transfectants; format: cell-based, human; conditions: 10 μM, Fig. 2 b
Method in brief: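 CHO cells stably expressing untagged HB-EGF, AR or TGF-α, seeded at 2 × 10^5/6-cm dish, grown 24 h in Ham's F12/10% FCS. Surface-biotinylated with 0.1 mg/ml sulfo-NHS-biotin, 15 min on ice. Preincubated ±10 μM test compound for 10 min, then 30 min at 37°C with TPA plus compound. Ligands immunoprecipitated with specific antibodies and protein A; SDS-PAGE/Western blot, avidin-HRP/ECL detection.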

EGFR ligands = assay: Release of soluble EGFR ligands from wounded keratinocytes; format: cell-based, human; conditions: 1 μM
Method in brief: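 Subconfluent keratinocytes in BHE-free medium tip-scraped in cross-stripes 5 mm apart, washed, then re-fed with or without test compound. Conditioned media collected at several times (37°C). Media added to EP170.7 cells (2 × 10^4/well) for 36 h, then [3H]thymidine (1 μCi/well) for 6 h; DNA incorporation measured. HB-EGF neutralised by preincubating with antibody No. 197 (10 μg/ml final). Four independent experiments.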

AP-tag HB-EGF [8] = assay: Wound-induced shedding of AP-tag HB-EGF in HaCat transfectants; format: cell-based, human; conditions: 1 μM, 60 min after wounding
AP-tag AR [9] = assay: Wound-induced shedding of AP-tag AR in HaCat transfectants; format: cell-based, human; conditions: 1 μM, 60 min after wounding
AP-tag TGF-α [10] = assay: Wound-induced shedding of AP-tag TGF-α in HaCat transfectants; format: cell-based, human; conditions: 1 μM, 60 min after wounding
keratinocytes [11] = assay: Juxtacrine growth factor assay; format: cell-based, human; conditions: 1 μM, Fig. 7 a
Method in brief: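 Keratinocytes plated at 10^5 cells/well and grown 12 h. Soluble HB-EGF/AR stripped by washing in medium containing 2 M NaCl. Cells fixed in 5% buffered formalin for 5 min, then washed in RPMI 1640/10% FCS. EP170.7 cells (10^5/well) added with [3H]thymidine for 6 h. Thymidine incorporation into EP170.7 DNA measured. Averages of triplicate experiments.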

keratinocytes [12] = assay: Keratinocyte migration assay in a Boyden chamber; format: cell-based, human
Method in brief: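 Keratinocytes grown 72 h on collagen-coated dishes, detached with trypsin-EDTA for ≤1 min, resuspended at 10^5 cells/ml. Samples placed in bottom wells of a 48-well Boyden chamber: recombinant HB-EGF, or serially diluted 48-h wounded-culture conditioned medium, with test compound added top or bottom. Collagen-coated 8-μm polycarbonate membrane; 50 μl cells per top well. Ran 4 h at 37°C. Migrated cells fixed, hematoxylin-stained, counted microscopically.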

BALB/c mice = assay: In vivo wound assay, full-thickness wounds in mice; conditions: HB-EGF 5 μg/ml in addition to 10 mM OSU8-1, day 6
Method in brief: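 Female BALB/c mice, 8 wk old, housed singly, anaesthetised with diethylether. Two 6-mm full-thickness punch wounds on the back, left open. Each wound received 500 μl daily for 5 d. One side got vehicle (1.5% carboxymethylcellulose in sterile PBS). The other got 10 mM test compound (n = 10) or test compound plus 5 μg/ml HB-EGF (n = 5). Wounds excised day 6, formalin-fixed, sectioned anterior-posterior, anti-cytokeratin stained.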

MMP-3, sequence (P08254 100-477, species assumed): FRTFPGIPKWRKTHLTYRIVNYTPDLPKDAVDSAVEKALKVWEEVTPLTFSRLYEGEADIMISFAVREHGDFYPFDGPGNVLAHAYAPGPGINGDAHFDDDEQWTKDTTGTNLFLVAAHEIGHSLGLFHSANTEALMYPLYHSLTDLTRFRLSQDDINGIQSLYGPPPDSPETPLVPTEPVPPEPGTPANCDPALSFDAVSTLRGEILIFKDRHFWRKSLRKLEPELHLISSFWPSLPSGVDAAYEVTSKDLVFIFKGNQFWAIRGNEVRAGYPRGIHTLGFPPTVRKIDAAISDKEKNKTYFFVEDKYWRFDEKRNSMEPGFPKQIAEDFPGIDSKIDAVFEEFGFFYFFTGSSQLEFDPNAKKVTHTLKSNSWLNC
MMP-9, sequence (P14780 94-707, species assumed): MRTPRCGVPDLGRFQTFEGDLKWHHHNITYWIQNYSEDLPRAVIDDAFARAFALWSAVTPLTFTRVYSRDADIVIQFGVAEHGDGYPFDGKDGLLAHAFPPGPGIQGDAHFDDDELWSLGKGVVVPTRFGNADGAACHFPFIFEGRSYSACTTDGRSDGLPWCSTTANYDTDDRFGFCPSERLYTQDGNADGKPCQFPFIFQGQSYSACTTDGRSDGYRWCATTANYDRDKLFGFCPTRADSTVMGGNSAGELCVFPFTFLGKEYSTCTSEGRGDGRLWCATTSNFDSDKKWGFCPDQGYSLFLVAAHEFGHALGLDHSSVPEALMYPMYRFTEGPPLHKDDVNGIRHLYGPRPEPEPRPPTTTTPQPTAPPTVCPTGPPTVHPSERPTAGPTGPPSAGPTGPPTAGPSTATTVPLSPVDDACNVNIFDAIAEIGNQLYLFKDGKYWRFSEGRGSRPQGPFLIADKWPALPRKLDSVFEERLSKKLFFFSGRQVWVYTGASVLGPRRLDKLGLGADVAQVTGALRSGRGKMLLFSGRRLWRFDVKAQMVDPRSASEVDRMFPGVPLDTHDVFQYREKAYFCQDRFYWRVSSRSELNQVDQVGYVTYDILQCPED

CNC(=O)[C@H](Cc1cccc2ccccc12)NC(=O)[C@@H](CC(=O)NO)CC(C)C [OSU7-6, [4-(N-hydroxyamino)-2R-isobutylsuccinyl]-L-3-(1-naphthyl)-alanine-N-methylamide]
Percent inhibition at 1 μM TGF-α (AP-tag TGF-α [1]; 30 min): 5%
IC50 (MMP-1; read-out: IC50 MMP-1): 0.35 nM
IC50 (MMP-3): 2 nM
IC50 (MMP-9): 0.4 nM
Block of migration relative to the control (Human keratinocytes [2]): ~70%

CNC(=O)[C@H](Cc1c[nH]c2ccccc12)NC(=O)[C@@H](CC(=O)NO)CC(C)C [galardin]
Wound healing [3]: completely arrested

COc1cc2ncnc(Nc3cccc(Cl)c3)c2cc1OC [AG1478, reference compound]
Keratinocyte migration into wound area (Human keratinocytes [2]): suppressed
Proliferation, % of the control (Human keratinocytes [4]; antibody No. 425 10 μg/ml, AG1478 30 nM): 10–15 % of the control

CCCCCCCCCCCCCC(=O)O[C@@H]1[C@@H](C)[C@@]2(O)[C@@H](C=C(CO)C[C@]3(O)C(=O)C(C)=C[C@@H]23)[C@@H]2C(C)(C)[C@]12OC(C)=O [TPA, 12-O-tetradecanoylphorbol-13-acetate, reference compound]
Induction of shedding of AP-tag HB-EGF (AP-tag HB-EGF [5]; 30 min): induced the shedding
Induction of shedding of AP-tag AR (AP-tag AR [6]; 30 min): less effective
Induction of shedding of AP-tag TGF-α (AP-tag TGF-α [1]; 30 min): induced the shedding

COc1ccc(S(=O)(=O)N2Cc3cc(O)c(O)cc3CC2C(=O)NO)cc1 (centres unmarked) [OSU9-6, [6,7-dihydroxy-3-(N-hydroxycarbamoyl)-2-(4-methoxybenzenesulfonyl)-1,2,3,4-tetrahydroisoquinoline]]
Percent inhibition at 1 μM TGF-α (AP-tag TGF-α [1]; 30 min): 5%
Block of migration relative to the control (Human keratinocytes [2]): ~70%

C[C@@H]1C[C@@H]([C@H](O)CC2CC(=O)NC(=O)C2)C(=O)[C@@H](C)C1 [Cycloheximide, cycloheximide]
EGFR activation induced by wounding (EGFR; 50 μM): failed to abrogate; also recorded: did not abrogate

CNC(=O)[C@H](Cc1cccc2c1CCCC2)NC(=O)[C@H](CC(C)C)[C@H](C)C(=O)NO [OSU8-1, [4-(N-hydroxyamino)-2R-isobutyl-3S-methylsuccinyl]-L-3-(5,6,7,8-tetra-hydro-1-naphthyl)alanine-N-methylamide]
Block of shedding of AP-tag HB-EGF (AP-tag HB-EGF [5]; 1 μM, Fig. 2 a): markedly blocked
Block of TPA-inducible shedding of AP-tag HB-EGF (AP-tag HB-EGF [5]; 10 μM, Fig. 2 a): significantly blocked
Percent inhibition at 1 μM AR (AP-tag AR [6]; 1 μM inhibitor, 30 min, CHO transfectants): 70%
Block of shedding of AP-tag AR (AP-tag AR [6]; 1 μM, Fig. 2 a): markedly blocked
Block of TPA-inducible shedding of AP-tag AR (AP-tag AR [6]; 10 μM, Fig. 2 a): significantly blocked
Block of shedding of AP-tag TGF-α (AP-tag TGF-α [1]; 1 μM, Fig. 2 a): partially blocked
Block of TPA-inducible shedding of AP-tag TGF-α (AP-tag TGF-α [1]; 10 μM, Fig. 2 a): significantly blocked
IC50 (MMP-1; read-out: IC50 MMP-1): 0.3 nM
IC50 (MMP-1; read-out: IC50s for all three MMPs, range across MMP-1, MMP-3 and MMP-9): 0.3 to 2.9 nM
IC50 (MMP-3): 2.9 nM
IC50 (MMP-9): 0.3 nM
TPA-inducible shedding of wild-type HB-EGF, TGF-α, and AR [7]: abrogation
Release of EGFR ligands after wounding (EGFR ligands): abrogated completely
EGFR activation after wounding (EGFR; 1 μM): abrogated completely
Inhibition of wound-induced shedding of AP-tag HB-EGF (AP-tag HB-EGF [8]): effective at inhibiting
Inhibition of wound-induced shedding of AP-tag AR (AP-tag AR [9]): effective at inhibiting
Effect on wound-induced AP-tag TGF-α shedding (AP-tag TGF-α [10]): no effect
Keratinocyte migration into wound area (Human keratinocytes [2]): significantly suppressed
Inhibition of cell growth (Human keratinocytes [4]; 1 μM, Fig. 7 b): ~50%
Juxtacrine growth activity of keratinocytes (keratinocytes [11]): slightly upregulated
Fold less potent at promoting migration: conditioned medium collected in the presence of OSU8-1 (keratinocytes [12]; 48-h conditioned medium of wounded keratinocytes, 1 μM OSU8-1, Fig. 7 d): ~30 fold
Effect on migration of keratinocytes induced by conditioned medium (keratinocytes [12]; various concentrations of OSU8-1 added to the conditioned medium, Fig. 7 e): no effect

B1: HB-EGF: human recombinant heparin-binding EGF-like growth factor, soluble form (protein, UniProt Q99075 63-148, looked up)
Heparin-binding EGF-like …: DLQEADLDLLRVTLSSKPQALATPNKEEHGKRKKKGKGLGKKRDPCLRKYKDFCIHGECKYVKELRAPSCICHPGYHGERCHGLSL
Concentration of maximal stimulation of keratinocyte migration (keratinocytes [12]; recombinant HB-EGF, Boyden chamber, Fig. 7 c): 10 ng/mL
Keratinocyte migration and regeneration of the epidermis (BALB/c mice): completely restored
